Laboratory results as given in ChEMBL document CHEMBL1157107, “Gastroprotective effect of carnosic acid gamma-lactone derivatives” (J Nat Prod, 2010).

Columns and labels:
[1] = system: HepG2; assay: Cytotoxicity against human HepG2 cells after 24 hrs by neutral red uptake assay; type: cell-based; conditions: HepG2, 24 h
In short: (§1)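 Confluent monolayers, seeded at 25 000 cells/mL, were used. MRC-5 and Hep G2 were grown in MEM and AGS in Ham F-12, all with 10% heat-inactivated FBS at 37 °C and 5% CO₂. Cells were exposed for 24 h to 0–1000 µM compound with 1% DMSO final. Viability was read by neutral red uptake as % of control, with quadruplicates in three separate experiments. IC50 was read graphically from dose-response curves.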

[2] = system: Mus musculus; assay: Gastroprotective activity in Swiss albino mouse assessed as reduction in HCl/EtOH-induced gastric lesions at 40 mg/kg, po dosed 50 mins before HCl/EtOH challenge measured after 1 hr relative to control; type: functional, Stomach; set-up: scale not given: the % may be the effect or the level left
In short: (§2)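 Male Swiss albino mice (30 ± 3 g) were randomized into groups of 7 and fasted 24 h with free water, then dosed orally. Controls received 12% Tween 80. Mice were killed 1 h after HCl/EtOH. Stomachs were inflated with saline, fixed in 5% formalin for 30 min and opened along the greater curvature. Lesion index was the summed lesion length (mm), compared with controls by ANOVA/Dunnett.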

[3] = system: MRC5; assay: Cytotoxicity against human MRC5 cells after 24 hrs by neutral red uptake assay; type: cell-based; conditions: MRC5, 24 h; in short: as §1
[4] = system: AGS; assay: Cytotoxicity against human AGS cells after 24 hrs by neutral red uptake assay; type: cell-based; in short: as §1
[5] = system: Mus musculus; assay: Gastroprotective activity in Swiss albino mouse assessed as reduction in HCl/EtOH-induced gastric lesions at 20 mg/kg, po dosed 50 mins before HCl/EtOH challenge measured after 1 hr relative to control; type: functional, Stomach; set-up: scale not given: the % may be the effect or the level left
In short: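 Male Swiss albino mice (30 ± 3 g) were randomised into groups of 7 and fasted 24 h with free water. Dosing was oral at 10, 20 or 40 mg/kg; controls received 12% Tween 80. Mice were killed 1 h after HCl/EtOH, and stomachs were saline-inflated, fixed in 5% formalin for 30 min and opened. Lesion index is the summed lesion length (mm); % reduction is versus control. ANOVA with Dunnett's test.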

[6] = system: Mus musculus; assay: Gastroprotective activity in Swiss albino mouse assessed as reduction in HCl/EtOH-induced gastric lesions at 10 mg/kg, po dosed 50 mins before HCl/EtOH challenge measured after 1 hr relative to control; type: functional, Stomach; set-up: scale not given: the % may be the effect or the level left; in short: as §2

For CC(C)c1cc2c3c(c1O)OC(=O)[C@@]31CCCC(C)(C)[C@@H]1CC2, the IC50 [1] was 240 µM, the Activity [2] was 59.5% and the IC50 [3] was 293 µM. It also gave an IC50 [4] of 246 µM, an Activity [5] of 30.6% and an Activity [6] of 20.8%.

With CC(C)c1cc2c(c(O)c1O)[C@@]1(C(=O)O)CCCC(C)(C)[C@@H]1CC2 [CARNOSIC ACID] the IC50 [1] was 41.3 µM, the IC50 [3] was 21.8 µM and the IC50 [4] was 89.8 µM.

With CC(=O)Oc1c(C(C)C)cc2c3c1OC(=O)[C@@]31CCCC(C)(C)[C@@H]1CC2 the IC50 [1] was 294 µM, the Activity [2] was 62% and the IC50 [3] was 290 µM. The IC50 [4] was 275 µM.

CC(C)c1cc2c3c(c1OC(=O)CCCc1c[nH]c4ccccc14)OC(=O)[C@@]31CCCC(C)(C)[C@@H]1CC2 gave an IC50 [1] of 120 µM, an Activity [2] of 50% and an IC50 [3] of 54.5 µM. For the same compound, the IC50 [4] was 46.8 µM.

With CC(C)c1cc2c3c(c1OC(=O)c1cccnc1)OC(=O)[C@@]31CCCC(C)(C)[C@@H]1CC2 the IC50 [1] was 264 µM, the Activity [2] was 9% and the IC50 [3] was 296 µM. It also gave an IC50 [4] of 280 µM.

With CCCCCCCCCCCC(=O)Oc1c(C(C)C)cc2c3c1OC(=O)[C@@]31CCCC(C)(C)[C@@H]1CC2 the IC50 [1] was > 1000 µM, the Activity [2] was 36% and the IC50 [3] was > 1000 µM. The IC50 [4] was 413 µM.

In the case of CC(C)c1cc2c3c(c1OC(=O)c1ccccc1)OC(=O)[C@@]31CCCC(C)(C)[C@@H]1CC2, the IC50 [1] is reported as 510 µM, the Activity [2] is reported as 48% and the IC50 [3] is reported as 512 µM. It also gave an IC50 [4] of 503 µM.

In the case of CCCCCCCCCCCCCCCC(=O)Oc1c(C(C)C)cc2c3c1OC(=O)[C@@]31CCCC(C)(C)[C@@H]1CC2, the IC50 [1] is reported as > 1000 µM, the Activity [2] is reported as 65% and the IC50 [3] is reported as > 1000 µM. For the same compound, the IC50 [4] was > 1000 µM.

For CC(C)c1cc2c3c(c1OC(=O)CCC(=O)Oc1c(C(C)C)cc4c5c1OC(=O)[C@]51CCCC(C)(C)C1CC4)OC(=O)[C@@]31CCCC(C)(C)[C@@H]1CC2 (stereo partly specified), the IC50 [1] was > 1000 µM, the Activity [2] was 62% and the IC50 [3] was > 1000 µM. It also gave an IC50 [4] of 623 µM.

CC(C)c1cc2c3c(c1OC(=O)Cc1ccccc1)OC(=O)[C@@]31CCCC(C)(C)[C@@H]1CC2 was tested, and the IC50 [1] was 522 µM, the Activity [2] was 44% and the IC50 [3] was 516 µM. The IC50 [4] was 133 µM.

For CCCC(=O)Oc1c(C(C)C)cc2c3c1OC(=O)[C@@]31CCCC(C)(C)[C@@H]1CC2, the IC50 [1] was 56.1 µM, the Activity [2] was 82% and the IC50 [3] was 44.4 µM. For the same compound, the IC50 [4] was 99.5 µM.

With CCCCCCCC/C=C/CCCCCCCC(=O)Oc1c(C(C)C)cc2c3c1OC(=O)[C@@]31CCCC(C)(C)[C@@H]1CC2 the IC50 [1] was > 1000 µM, the Activity [2] was 70% and the IC50 [3] was > 1000 µM. The IC50 [4] was 822 µM.

CC(C)c1cc2c3c(c1OC(=O)Cc1c[nH]c4ccccc14)OC(=O)[C@@]31CCCC(C)(C)[C@@H]1CC2 showed an IC50 [1] of 251 µM, an Activity [2] of 51% and an IC50 [3] of 109 µM. It also gave an IC50 [4] of 85.6 µM.

CCC(=O)Oc1c(C(C)C)cc2c3c1OC(=O)[C@@]31CCCC(C)(C)[C@@H]1CC2 was tested, and the IC50 [1] was 196 µM, the Activity [2] was 59% and the IC50 [3] was 125 µM. It also gave an IC50 [4] of 113 µM.

Compound CC(C)c1cc2c3c(c1OC(=O)c1ccccc1C(=O)Oc1c(C(C)C)cc4c5c1OC(=O)[C@]51CCCC(C)(C)C1CC4)OC(=O)[C@@]31CCCC(C)(C)[C@@H]1CC2 (stereo partly specified) has an IC50 [1] of 611 µM, an Activity [2] of 15% and an IC50 [3] of 678 µM. The IC50 [4] was 375 µM.

CCCCC/C=C/C/C=C/CCCCCCCC(=O)Oc1c(C(C)C)cc2c3c1OC(=O)[C@@]31CCCC(C)(C)[C@@H]1CC2 was tested, and the IC50 [1] was 289 µM, the Activity [2] was 45% and the IC50 [3] was 293 µM. The IC50 [4] was 253 µM.

Work on COc1c(C(C)C)cc2c3c1OC(=O)[C@@]31CCCC(C)(C)[C@@H]1CC2 yielded an IC50 [1] of 58.1 µM, an Activity [2] of 71% and an IC50 [3] of 31.9 µM. The IC50 [4] was 26.7 µM.

For COc1c(C(C)C)cc2c(c1O)[C@@]1(C(=O)O)CCCC(C)(C)[C@@H]1CC2, the IC50 [1] was 43.5 µM, the IC50 [3] was 54.9 µM and the IC50 [4] was 45.2 µM.

CC(C)C(=O)Oc1c(C(C)C)cc2c3c1OC(=O)[C@@]31CCCC(C)(C)[C@@H]1CC2 showed an IC50 [1] of 112 µM, an Activity [2] of 72% and an IC50 [3] of 119 µM. It also gave an IC50 [4] of 105 µM.

CC(C)c1cc2c3c(c1OC(=O)CCl)OC(=O)[C@@]31CCCC(C)(C)[C@@H]1CC2 showed an IC50 [1] of 203 µM, an Activity [2] of 81% and an IC50 [3] of 130 µM. The IC50 [4] was 103 µM.

Cc1c(OCC(F)(F)F)ccnc1C[S+]([O-])c1nc2ccccc2[nH]1 (stereo unspecified) [LANSOPRAZOLE] gave an Activity [5] of 80%.
